From ChEMBL document CHEMBL3297742, “Tetrahydronaphthyridine and dihydronaphthyridinone ethers as positive allosteric modulators of the metabotropic glutamate receptor 5 (mGlu₅)” (J Med Chem, 2014)

What was measured:
[1] = molecular target: Metabotropic glutamate receptor 5 (Rattus norvegicus) (UniProt P31424); assay: Positive allosteric modulator activity at rat mGlu5 receptor expressed in HEK293 cells assessed as potentiation of glutamate-induced calcium mobilization at 30 uM by fluorescence assay relative to glutamate; type: functional, cell-based
How it was run: (§1)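 HEK293 cells stably expressing rat mGlu5, 15000 cells/well, grown overnight, loaded with 1 µM Fluo-4AM for 50 min at 37 °C in HBSS/20 mM HEPES/2.5 mM probenecid pH 7.4. Compound added, then an EC20 of glutamate 140 s later and an EC80 90–120 s after that. Fluorescence over basal normalized to maximal glutamate response (100 µM glutamate); compound at up to 30 µM; ≥3 independent determinations.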

[2] = molecular target: T1, Metabotropic glutamate receptor 5 (Rattus norvegicus, UniProt P31424); assay: Positive allosteric modulator activity at rat mGlu5 receptor expressed in HEK293 cells assessed as potentiation of glutamate-induced calcium mobilization by fluorescence assay; type: functional, cell-based; how it was run: as §1
[3] = test system: Plasma; assay: Fraction unbound in human plasma; type: ADME, cell-free
[4] = molecular target: Metabotropic glutamate receptor 3 (Rattus norvegicus) (UniProt P31422); assay: Negative allosteric modulator activity at rat mGlu3 receptor expressed in HEK293 cells assessed as negative cooperativity fold shift of glutamate concentration response curve for GIRK channel-mediated thallium flux at 10 uM treated 140s prior to glutamate challenge by fluorescence analysis; type: cell-based
How it was run: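 HEK293-GIRK cells expressing rat mGlu2, 3, 4, 6, 7 or 8, 15000 cells/well. Vehicle or 10 µM compound added, then 140 s later a glutamate CRC (L-AP4 for mGlu7) in thallium buffer (12 mM thallium sulfate, 10 mM HEPES). Thallium flux through GIRK read by fluorescence.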

[5] = test system: Plasma; assay: (§2) Fraction unbound in rat plasma; type: ADME, cell-free
[6] = molecular target: T1, Metabotropic glutamate receptor 5; assay: Partial antagonist activity at rat mGlu5 receptor expressed in HEK293 cells; type: cell-based
[7] = molecular target: Metabotropic glutamate receptor 5 (Rattus norvegicus) (UniProt P31424); assay: Partial antagonist activity at rat mGlu5 receptor expressed in HEK293 cells relative to glutamate; type: cell-based
[8] = as §2; type: ADME, cell-free

T1 sequence (P31424 whole entry): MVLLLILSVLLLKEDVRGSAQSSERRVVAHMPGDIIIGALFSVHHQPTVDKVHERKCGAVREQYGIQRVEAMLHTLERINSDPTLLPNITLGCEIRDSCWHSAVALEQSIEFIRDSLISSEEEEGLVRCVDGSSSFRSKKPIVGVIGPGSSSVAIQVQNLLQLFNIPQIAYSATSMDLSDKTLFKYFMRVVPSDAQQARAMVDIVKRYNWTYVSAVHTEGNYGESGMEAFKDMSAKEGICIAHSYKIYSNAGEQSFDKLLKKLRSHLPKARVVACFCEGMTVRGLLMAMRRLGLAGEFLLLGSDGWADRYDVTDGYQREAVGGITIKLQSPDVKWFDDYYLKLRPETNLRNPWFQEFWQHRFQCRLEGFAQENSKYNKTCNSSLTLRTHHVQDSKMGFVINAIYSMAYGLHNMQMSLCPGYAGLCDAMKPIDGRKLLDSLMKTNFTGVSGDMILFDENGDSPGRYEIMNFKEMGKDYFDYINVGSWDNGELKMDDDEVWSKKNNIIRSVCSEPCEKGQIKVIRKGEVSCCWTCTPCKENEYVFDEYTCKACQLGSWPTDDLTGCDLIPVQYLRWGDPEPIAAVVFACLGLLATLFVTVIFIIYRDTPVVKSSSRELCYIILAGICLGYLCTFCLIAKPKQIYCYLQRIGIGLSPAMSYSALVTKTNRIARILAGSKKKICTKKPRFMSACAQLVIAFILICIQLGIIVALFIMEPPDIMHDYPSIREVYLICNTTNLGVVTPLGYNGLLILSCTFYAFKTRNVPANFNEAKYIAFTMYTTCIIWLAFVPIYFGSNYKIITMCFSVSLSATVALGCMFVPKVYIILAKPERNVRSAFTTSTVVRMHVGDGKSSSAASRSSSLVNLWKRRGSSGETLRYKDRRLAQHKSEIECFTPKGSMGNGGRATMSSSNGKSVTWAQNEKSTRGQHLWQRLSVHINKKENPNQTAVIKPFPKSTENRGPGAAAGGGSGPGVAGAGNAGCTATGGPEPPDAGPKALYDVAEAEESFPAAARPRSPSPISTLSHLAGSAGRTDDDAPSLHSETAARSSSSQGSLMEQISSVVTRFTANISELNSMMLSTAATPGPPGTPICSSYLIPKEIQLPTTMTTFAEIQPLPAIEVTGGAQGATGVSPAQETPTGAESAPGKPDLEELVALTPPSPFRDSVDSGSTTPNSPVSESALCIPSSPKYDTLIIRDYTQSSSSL
Sequence of Metabotropic glutamate receptor 5 (Rattus norvegicus) (P31424 21-1203 limits assumed): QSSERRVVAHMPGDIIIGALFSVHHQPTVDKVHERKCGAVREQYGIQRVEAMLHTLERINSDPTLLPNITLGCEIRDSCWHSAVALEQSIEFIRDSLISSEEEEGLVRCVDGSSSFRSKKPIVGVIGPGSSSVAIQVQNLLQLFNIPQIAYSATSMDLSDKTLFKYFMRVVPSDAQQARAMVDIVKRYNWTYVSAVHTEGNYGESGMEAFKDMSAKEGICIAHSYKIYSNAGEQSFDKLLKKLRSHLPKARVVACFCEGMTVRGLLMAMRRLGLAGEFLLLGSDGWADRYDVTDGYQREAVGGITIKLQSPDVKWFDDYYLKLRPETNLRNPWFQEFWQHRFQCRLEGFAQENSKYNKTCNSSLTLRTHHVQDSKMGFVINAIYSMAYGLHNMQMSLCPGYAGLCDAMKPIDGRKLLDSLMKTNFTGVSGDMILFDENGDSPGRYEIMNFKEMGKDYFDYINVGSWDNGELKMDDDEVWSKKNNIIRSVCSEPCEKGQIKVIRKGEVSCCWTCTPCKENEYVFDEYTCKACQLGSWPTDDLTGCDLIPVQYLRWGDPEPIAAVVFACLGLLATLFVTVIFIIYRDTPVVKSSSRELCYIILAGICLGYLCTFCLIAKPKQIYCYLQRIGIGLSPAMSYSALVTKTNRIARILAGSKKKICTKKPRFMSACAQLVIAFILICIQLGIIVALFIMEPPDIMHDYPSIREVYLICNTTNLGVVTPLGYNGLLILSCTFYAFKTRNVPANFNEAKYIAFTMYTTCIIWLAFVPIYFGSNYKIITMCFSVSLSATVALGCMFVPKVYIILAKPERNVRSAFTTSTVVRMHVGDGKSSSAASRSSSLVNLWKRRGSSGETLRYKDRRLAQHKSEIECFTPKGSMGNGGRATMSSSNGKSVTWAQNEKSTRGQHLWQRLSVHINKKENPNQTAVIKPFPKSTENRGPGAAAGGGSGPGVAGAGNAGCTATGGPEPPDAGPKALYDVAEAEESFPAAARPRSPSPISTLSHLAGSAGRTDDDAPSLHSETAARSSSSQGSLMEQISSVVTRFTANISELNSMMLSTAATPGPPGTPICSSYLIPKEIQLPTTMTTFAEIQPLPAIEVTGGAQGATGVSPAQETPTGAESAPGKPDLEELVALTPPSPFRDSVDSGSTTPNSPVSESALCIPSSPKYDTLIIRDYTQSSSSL
Sequence of Metabotropic glutamate receptor 3 (Rattus norvegicus) (P31422 23-879 limits assumed): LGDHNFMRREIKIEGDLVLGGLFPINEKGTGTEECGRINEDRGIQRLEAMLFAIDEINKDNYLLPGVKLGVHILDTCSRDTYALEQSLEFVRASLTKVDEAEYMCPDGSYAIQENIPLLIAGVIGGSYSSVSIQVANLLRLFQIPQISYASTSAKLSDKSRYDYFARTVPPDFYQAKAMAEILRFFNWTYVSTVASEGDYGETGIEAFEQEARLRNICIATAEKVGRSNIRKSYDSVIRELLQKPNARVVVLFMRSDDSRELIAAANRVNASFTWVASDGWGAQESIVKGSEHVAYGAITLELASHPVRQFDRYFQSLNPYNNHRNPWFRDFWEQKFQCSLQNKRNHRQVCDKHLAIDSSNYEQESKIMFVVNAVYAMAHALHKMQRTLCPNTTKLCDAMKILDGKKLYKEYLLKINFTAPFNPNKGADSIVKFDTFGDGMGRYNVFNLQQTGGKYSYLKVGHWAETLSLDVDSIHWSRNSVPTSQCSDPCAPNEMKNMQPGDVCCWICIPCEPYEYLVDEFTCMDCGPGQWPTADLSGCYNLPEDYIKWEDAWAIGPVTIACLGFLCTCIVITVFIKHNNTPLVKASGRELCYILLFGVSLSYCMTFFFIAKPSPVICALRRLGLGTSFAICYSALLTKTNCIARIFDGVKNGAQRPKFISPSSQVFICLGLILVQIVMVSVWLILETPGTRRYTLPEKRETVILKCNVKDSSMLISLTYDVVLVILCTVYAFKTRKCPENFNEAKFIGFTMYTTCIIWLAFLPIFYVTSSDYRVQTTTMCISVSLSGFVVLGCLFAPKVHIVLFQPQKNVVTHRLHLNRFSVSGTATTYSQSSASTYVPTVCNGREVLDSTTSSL

O=C1NCCc2cc(COc3ccccc3)cnc21
Activity [1]: < 10%

O=C1NCCc2cc(COc3ccccc3)ncc21
Activity [1]: < 10%

CN1CCc2nc(OCc3cccc(F)c3)ccc2C1=O
Activity [1]: < 10%

O=C1c2ccc(OCc3cccc(F)c3)nc2CCN1c1ccc(F)cc1
EC50 ([2]; read-out: EC50): 0.118 µM
%max [1]: 38%

O=C1c2ccc(OCc3cccc(F)c3)nc2CCN1CC1CCC1
EC50 ([2]; read-out: EC50): 0.444 µM
%max [1]: 36%

O=C1NCCc2nc(OCc3ccccn3)ccc21
Activity [1]: < 10%

CCCCOc1ccc2c(n1)CCN(c1ccc(F)cc1F)C2=O
Activity [1]: < 10%

O=C1c2ccc(COc3cccc(F)c3)nc2CCN1c1ccc(F)cc1
Fu [3]: 0.014
EC50 ([2]; read-out: EC50): 0.097 µM
%max [1]: 72%
fold change (FC) [4]: 0.2
Fu [5]: 0.029

O=C1c2cnc(COc3ccccc3)cc2CCN1c1ccc(F)cc1
EC50 ([2]; read-out: EC50): 0.403 µM
%max [1]: 30%

O=C1c2ccc(COc3cccc(F)c3)nc2CCN1c1ccc(F)cn1
EC50 ([2]; read-out: EC50): 0.595 µM
%max [1]: 59%

O=C1c2ccc(OCc3cccc(F)c3)nc2CCN1CC1CC1
Activity [1]: < 10%

O=C1c2ncc(COc3ccccc3)cc2CCN1c1ccc(F)cc1
Fu [3]: 0.096
EC50 ([2]; read-out: EC50): 0.538 µM
%max [1]: 81%
fold change (FC) [4]: 0.3
Fu [5]: 0.11

O=C1c2ccc(COc3cccc(F)c3)nc2CCN1CC1CC1
EC50 ([2]; read-out: EC50): > 10 µM
%max [1]: 33%

O=C(c1ccccc1)N1CCc2ncc(OCc3ccccc3)cc2C1
Activity [1]: < 10%

O=C1NCCc2nc(OCc3ccccc3Cl)ccc21
Activity [1]: < 10%

CN1CCc2cc(COc3ccccc3)cnc2C1=O
Activity [1]: < 10%

O=C1c2ccc(OCc3cccc(F)c3)nc2CCN1c1ccc(F)cn1
Fu [3]: 0.01
EC50 ([2]; read-out: EC50): 0.212 µM
%max [1]: 50%
Fu [5]: 0.025

O=C1NCCc2nc(OCc3ccccc3)ccc21
EC50 ([2]; read-out: EC50): 1.03 µM
EC50 ([2]; read-out: pEC50 (converted)): 1.05 µM
%max [1]: 54%

CCCCOc1ccc2c(n1)CCNC2=O
Activity [1]: < 10%

O=C(c1cccc(F)c1)N1CCc2ncc(OCc3cccc(F)c3)cc2C1
EC50 ([2]; read-out: EC50): 1.63 µM
%max [1]: 30%

CN1CCc2cc(COc3ccccc3)ncc2C1=O
Activity [1]: < 10%

O=C1NCCc2nc(OCc3ccc(Cl)cc3)ccc21
Activity [1]: < 10%

O=C1c2ccc(OCc3cccc(F)c3)nc2CCN1Cc1ccccc1
EC50 ([2]; read-out: EC50): 3.17 µM
%max [1]: 36%

O=C1NCCc2nc(COc3ccccc3)ccc21
EC50 ([2]; read-out: EC50): > 10 µM
%max [1]: 43%

O=C(c1ccc(F)cc1)N1CCc2ncc(OCc3ccccc3)cc2C1
IC50 [6]: 7.81 µM
Emin [7]: 53%

O=C1NCCc2nc(OCc3cccnc3)ccc21
Activity [1]: < 10%

O=C(C1CC1)N1CCc2ncc(OCc3cccc(F)c3)cc2C1
Activity [1]: < 10%

O=C(c1ccc(F)cc1)N1CCc2ncc(COc3cccc(F)c3)cc2C1
EC50 ([2]; read-out: EC50): 1.09 µM
%max [1]: 69%

CC(N1CCc2cc(COc3ccccc3)ncc2C1=O)C(C)(C)C (stereo not drawn)
Activity [1]: < 10%

O=C1c2ccc(OCc3ccccc3)nc2CCN1Cc1ccccc1
EC50 ([2]; read-out: EC50): 2.77 µM
%max [1]: 23%

O=C1c2ccc(OCc3ccccc3)nc2CCN1Cc1ccccn1
Activity [1]: < 10%

CC(C)CN1CCc2nc(OCc3cccc(F)c3)ccc2C1=O
Activity [1]: < 10%

O=C1NCCc2nc(OCc3ccccc3F)ccc21
EC50 ([2]; read-out: EC50): 1.17 µM
%max [1]: 68%

O=C(c1ccc(F)cc1)N1CCc2ncc(COc3ccc(F)cc3)cc2C1
EC50 ([2]; read-out: EC50): 1.77 µM
%max [1]: 53%

O=C1NCCc2nc(OCc3cccc(Cl)c3)ccc21
EC50 ([2]; read-out: EC50): 0.062 µM
%max [1]: 43%

O=C1c2ccc(COc3cccc(F)c3)nc2CCN1Cc1ccccc1
EC50 ([2]; read-out: EC50): > 10 µM
%max [1]: 38%

O=C1c2ccc(COc3ccccc3)nc2CCN1c1ccc(F)cc1
Fu [3]: 0.021
EC50 ([2]; read-out: EC50): 0.198 µM
%max [1]: 68%
fraction unbound [8]: 0.036

O=C1NCCc2nc(COc3cccc(F)c3)ccc21
EC50 ([2]; read-out: EC50): > 10 µM
%max [1]: 34%

C[C@@H](N1CCc2cc(COc3ccccc3)cnc2C1=O)C(C)(C)C
Activity [1]: < 10%

CC(C)CN1CCc2nc(COc3cccc(F)c3)ccc2C1=O
EC50 ([2]; read-out: EC50): 1.15 µM
%max [1]: 38%

O=C(c1ccc(F)cc1)N1CCc2ncc(COc3ccccc3)cc2C1
EC50 ([2]; read-out: EC50): 0.64 µM
%max [1]: 69%

CC1(CN2CCc3nc(OCc4cccc(F)c4)ccc3C2=O)COC1
EC50 ([2]; read-out: EC50): 2.47 µM
%max [1]: 39%

CN1CCc2nc(COc3cccc(F)c3)ccc2C1=O
Activity [1]: < 10%
